The text below walks through data of PubChem BioAssay.

As a reminder, the viability is a read-out of living cells in per cent, often relative to untreated cells. Usually inhibition stands for the change of the read-out against control, counted positive when it falls.

Molecules are shown by their SMILES. Unmarked numbers belong to inactive results. Results filed as inconclusive are left out. Calls of active or inactive are those of the source.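 Rule for the calls, unless noted: active = growth inhibition above 25% in both replicates, a cutoff set 3 SD above the mean; inconclusive = above 25% in only one replicate; inactive = the rest.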

Experiment [1] is described as follows: OD615 S. cerevisiae growth inhibition, permissive medium, pilot counter-assay, permissive growth control for S. cerevisiae lifespan shortening project (AID 705). To be noted: OD615, 24 h, at 10 µM, active compounds read high. Put shortly:
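System: S. cerevisiae with engineered DeaD lifespan system / Measured by: absorbance (optical density) at 615 nm / Read-out: reduction in yeast growth (OD615) / Times: 4 h cell pre-growth, 24 h exposure at 30 °C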

A short description of experiment [2]: Restrictive medium S. cerevisiae growth inhibition, OD615, pilot screen of yeast lifespan reduction project, restrictive growth control (AID 706;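 active = growth inhibition above a set limit, 3 SD over mean compound inhibition, in both replicates, cut at about 43% in these data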;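 note: modified DeaD lifespan yeast strain shifted to restrictive glucose medium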). Conditions: OD615, 48 h, at 10 µM, active compounds read high. Put shortly: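 System: Engineered S. cerevisiae DeaD strain | Buffer or medium: Glucose-based CSMM-D restrictive medium | Schedule: 4 h pre-incubation, 48 h exposure at 30 °C | Technique: Optical density at 615 nm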

Experiment [3] is described as follows: viability gain of MRP-1-high H69AR cells under doxorubicin, pilot screen, MRP-1 activator project, CellTiter-Glo, duplicate (AID 807;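 active = viability increase at or above a cutoff of the median across tested compounds plus 3 SD, cut at about 8.5% in these data, passing the limit was not always enough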;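 note: compound pretreatment 18-22 h then 72 h combined with doxorubicin; 0% = doxorubicin alone and 100% = vehicle without doxorubicin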). Conditions: H69AR viability with doxorubicin, CellTiter-Glo luminescence; at 10 µM; active compounds read high. On the technique in general: ATP-based viability assays read luminescence as a measure of living cells.
Experiment [4] is described as follows: growth suppression of beta-catenin knockout HCT116, pilot screen, human colon tumor cells (AID 823;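 active = cell viability at or below a set limit in both duplicate runs, the limit being the all-compound median minus 4 SD, cut at about 23% in these data, passing the limit was not always enough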;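 note: 0% = wells killed by 20 µM Hyamine and 100% = untreated DMSO cell wells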). Conditions: CellTiter-Glo, 60 h, at 10 µM, active compounds read low.
A short description of experiment [5]: growth suppression of PTEN-deleted HCT116, pilot screen, cell-based, HCT116 clonal line, CellTiter-Glo (AID 824;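 active = viability at or below 27.92% in each of two runs, the all-compound median minus 4 SD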;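 note: 0% = 20 µM Hyamine control and 100% = vehicle cell control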). To be noted: 60 h, at 10 µM, active compounds read low.
Experiment [6] in a line: inhibitors of the yeast RAM network, pilot screen, dse1pr::URA3 reporter, 5-FOA selection (AID 869;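 active = inhibition over a set limit, the all-compound mean plus 3 SD, in both replicate runs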;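 note: 0% = DMSO wells with no growth and 100% = 10 µM 1-NA-PP1 with full growth; RAM network block rescues cells from 5-FOA so hits raise OD615 growth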). To be noted: S. cerevisiae dse1pr::URA3 5-FOA growth, OD615, 2 d; at 10 µM; active compounds read high; strain carries analog-sensitive mutant Cbk1 kinase.
Experiment [7] is described as follows: RAM signaling pathway blockade in yeast – S. cerevisiae, Pdr1DBD-CYC8 efflux-inhibited sensitized strain, primary screen (AID 1298;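 active = RAM network inhibition above 8.4% in each of two replicates, 3 SD over the compound average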;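 note: 0% = DMSO untreated cells without growth and 100% = 10 µM 1-NA-PP1 full growth; higher means more yeast growth rescued from 5-FOA killing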). To be noted: S. cerevisiae cbk1-as DSE1-URA3 strain, 5-FOA growth OD615, 2 d; at 50 µM; active compounds read high.

`O=C(CC1(O)C(=O)Nc2ccccc21)c1ccccc1` (centres undefined): the growth inhibition in experiment [1] is 1.47%; in experiment [2] it was -8.37%. Further, the viability increase in experiment [3] was -3.28%. Besides, the viability was 92.2% in experiment [4] and 96.7% in experiment [5]. In addition, the inhibition in experiment [6] was 0.055%. Besides, the RAM network inhibition in experiment [7] is -1.83%.

For the compound `CCOc1ccc(CC(=O)NCc2cn3c(C)csc3n2)cc1`, the growth inhibition in experiment [1] was -5.88%; in experiment [2] it was 12.6%. The viability increase in experiment [3] is -0.15%. Moreover, the viability is 97.4% in experiment [4] and 102% in experiment [5]. Also, in experiment [6], the inhibition is 1.14%. Besides, in experiment [7], the RAM network inhibition is 6.38%.

Regarding `CCOc1ccc(C2CC(c3cccc(Cl)c3)n3nc(N)nc3N2)cc1` (centres undefined), the figures for the growth inhibition in experiment [1] and in experiment [2] were 5.36% and 7.05%, respectively. In experiment [3], the viability increase was -0.08%. Besides, the viability in experiment [4] was 92%; in experiment [5] it was 88.2%. Also, the inhibition in experiment [6] is 1.14%. The RAM network inhibition in experiment [7] is 9.61%.

On to `CS(=O)(=O)N1CCN(c2nc(-c3ccc(F)cc3)cs2)CC1`, for which the growth inhibition in experiment [1] was -4.7%; in experiment [2], 1.69%. Also, the viability increase in experiment [3] is -0.68%. The viability in experiment [4] was 90.9%; in experiment [5], 88.8%. Further, the inhibition in experiment [6] is 2.98%. For the same compound, in experiment [7], the RAM network inhibition was 3.11%.

As to `O=C(NCCCN1CCOCC1)NC12CC3CC(CC(C3)C1)C2`, the growth inhibition in experiment [1] is -1.84%; in experiment [2], 2.31%. For the same compound, in experiment [3], the viability increase is -0.98%. The viability in experiment [4] is 104%; in experiment [5], 105%. The inhibition in experiment [6] was 0.625%. For the same compound, the RAM network inhibition in experiment [7] was 0.01%.

Take `CCOc1ccc(C2CC(c3ccc(CC)cc3)Nc3nc(N)nn32)cc1` (centres undefined): the growth inhibition was 13.7% in experiment [1] and 21.5% in experiment [2]. Also, the viability increase in experiment [3] is 5.61%. Besides, the viability in experiment [4] is 97.5%; in experiment [5] it was 90.2%. Further, in experiment [6], the inhibition was 0.69%. Besides, in experiment [7], the RAM network inhibition is 8.15%.

For `CCN1CCN(CCNC(=O)c2ccc(CS(=O)(=O)c3c(Cl)cccc3Cl)o2)CC1`, the growth inhibition was 5.83% in experiment [1] and 6.53% in experiment [2]. Moreover, the viability increase in experiment [3] is -1.94%. The viability in experiment [4] is 110%; in experiment [5], 103%. Moreover, the inhibition in experiment [6] is 2.98%. In experiment [7], the RAM network inhibition is 1.59%.

For the compound `Cn1c(=O)oc2cc(S(=O)(=O)NCCN3CCc4ccccc4C3)ccc21`, the growth inhibition in experiment [1] is -14.3%; in experiment [2], -10.7%. In addition, in experiment [3], the viability increase was -3.63%. Also, the values for the viability in experiment [4] and in experiment [5] were 98.5% and 89.9%, respectively. Further, in experiment [6], the inhibition is 1.6%. Also, the RAM network inhibition in experiment [7] is 0.61%.

On to `c1ccc(C(Cc2nc(-c3cccnc3)no2)c2ccccc2)cc1`, for which the growth inhibition in experiment [1] was -8.42%; in experiment [2], -4.57%. The viability increase in experiment [3] is 0.35%. Further, the viability in experiment [4] is 90.8%; in experiment [5], 88.2%. The inhibition in experiment [6] is 1.46%. Further, the RAM network inhibition in experiment [7] is 7.55%.

As for `Cn1c(SCc2nc3ccccc3[nH]2)nnc1-c1cccnc1`, the results for the growth inhibition in experiment [1] and in experiment [2] were 3.69% and 24.8%, respectively. Further, the viability increase in experiment [3] was -2.45%. Besides, the values for the viability in experiment [4] and in experiment [5] were 95.1% and 99.1%, respectively. In experiment [6], the inhibition was 2.94%. Moreover, the RAM network inhibition in experiment [7] was 5.38%.

Take `COc1cc(C2NC(=O)NC(C)=C2C(=O)OC2CCCCC2)cc(Br)c1O` (centres undefined): the growth inhibition in experiment [1] was -9.15%; in experiment [2], -9.77%. Further, in experiment [3], the viability increase was 0.18%. In addition, the viability was 82.1% in experiment [4] and 77.3% in experiment [5]. The inhibition in experiment [6] was 0.33%. In experiment [7], the RAM network inhibition is 8.82%.

`CC1=CC(C)(C)Nc2ccc(OC(=O)c3ccco3)cc21`: the results for the growth inhibition in experiment [1] and in experiment [2] were 1.4% and -5.68%, respectively. Besides, the viability increase in experiment [3] was -7.71%. The viability is 0.49% (active) in experiment [4] and 0.6% (active) in experiment [5]. Further, in experiment [6], the inhibition is 0.475%. Also, the RAM network inhibition in experiment [7] is 0.98%.

On to `Cc1cc(NC(=O)CC(CN(C)S(=O)(=O)c2ccccc2)c2ccccc2)no1` (centres undefined), for which the growth inhibition was -7.79% in experiment [1] and -20.5% in experiment [2]. Moreover, in experiment [3], the viability increase was -4.04%. For the same compound, the viability in experiment [4] is 89.7%; in experiment [5] it was 81.3%. In addition, the inhibition in experiment [6] is 1.59%. The RAM network inhibition in experiment [7] was 3.14%.

Turning to `CCOc1ccc(NC(=O)c2ccc(N)cc2)cc1`, the results for the growth inhibition in experiment [1] and in experiment [2] were -1.98% and -14.4%, respectively. Also, the viability increase in experiment [3] is -2.73%. Also, the viability in experiment [4] is 91.8%; in experiment [5] it was 89.2%. In addition, the inhibition in experiment [6] was 2.77%. Besides, the RAM network inhibition in experiment [7] is 2.88%.

As to `O=C(O)CCNc1cc2ccccc2cc1C(=O)O`, the results for the growth inhibition in experiment [1] and in experiment [2] were -15.4% and -3.88%, respectively. The viability increase in experiment [3] is -1.49%. For the same compound, the results for the viability in experiment [4] and in experiment [5] were 97.3% and 96.5%, respectively. Also, the inhibition in experiment [6] is 1.59%. In experiment [7], the RAM network inhibition was -0.37%.

As for `COc1ccc(OC)c(-c2nnc(NC(=O)C(C)Sc3nncn3C)s2)c1` (centres undefined), the growth inhibition in experiment [1] was -1.32%; in experiment [2], 23.7%. Moreover, in experiment [3], the viability increase is -4.48%. Moreover, the viability in experiment [4] is 106%; in experiment [5], 95.5%. The inhibition in experiment [6] is 0.65%. Further, the RAM network inhibition in experiment [7] was 0.37%.

With `O=c1c2[nH]c3ccc(F)cc3c2ncn1CCN1CCN(Cc2ccccc2)CC1`, the results for the growth inhibition in experiment [1] and in experiment [2] were -2.19% and 1.39%, respectively. Moreover, the viability increase in experiment [3] was -3.25%. Further, the values for the viability in experiment [4] and in experiment [5] were 86.3% and 80.3%, respectively. In experiment [6], the inhibition was 1.52%. In addition, the RAM network inhibition in experiment [7] is 1.11%.
